Experimental data reported in ChEMBL document CHEMBL1139291, “Syntheses and opioid receptor binding properties of carboxamido-substituted opioids” (Bioorg Med Chem Lett, 2009).

Key:
Mu-type opioid receptor [1] = molecular target: Mu-type opioid receptor (Cavia porcellus, UniProt P97266); assay: Displacement of [3H]DAMGO form mu opioid receptor in guinea pig brain
[2] = Displacement of [3H]Naltrindole form delta opioid receptor in guinea pig brain; parameters: species or system Cavia porcellus
How it was run: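 Guinea pig brain membrane protein incubated with 12 concentrations of compound and 0.2 nM [3H]naltrindole in 50 mM Tris–HCl, pH 7.5, with 10 mM MgCl2 and 0.5 mM PMSF, for 3 h at 25 °C. Samples filtered onto polyethyleneimine-soaked glass fiber filters, washed, and counted by scintillation. IC50 came from log-probit fit, and Ki = IC50/(1 + [radioligand]/Kd).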

[3] = molecular target: Kappa-type opioid receptor (Cavia porcellus, UniProt P41144); assay: Displacement of [3H]U69593 form kappa opioid receptor in guinea pig brain
Sequence of Kappa-type opioid receptor (Cavia porcellus, UniProt P41144) (P41144 whole entry): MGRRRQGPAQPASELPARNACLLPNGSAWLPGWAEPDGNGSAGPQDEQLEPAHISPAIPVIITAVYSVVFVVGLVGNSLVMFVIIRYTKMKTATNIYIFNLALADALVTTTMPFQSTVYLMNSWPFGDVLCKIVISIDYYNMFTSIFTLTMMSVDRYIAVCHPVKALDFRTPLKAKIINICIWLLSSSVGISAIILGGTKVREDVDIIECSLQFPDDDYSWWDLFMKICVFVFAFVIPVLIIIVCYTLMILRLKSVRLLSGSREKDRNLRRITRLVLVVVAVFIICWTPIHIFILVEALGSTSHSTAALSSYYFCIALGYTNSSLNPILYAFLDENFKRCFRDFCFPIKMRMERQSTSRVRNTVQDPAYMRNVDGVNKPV

[4] = molecular target: T1, Kappa-type opioid receptor (Homo sapiens, UniProt P41145); assay: Activity at human cloned kappa opioid receptor expressed in CHO cells by [35S]GTPgammaS binding assay; format: functional, cell-based
T1 sequence (P41145 whole entry): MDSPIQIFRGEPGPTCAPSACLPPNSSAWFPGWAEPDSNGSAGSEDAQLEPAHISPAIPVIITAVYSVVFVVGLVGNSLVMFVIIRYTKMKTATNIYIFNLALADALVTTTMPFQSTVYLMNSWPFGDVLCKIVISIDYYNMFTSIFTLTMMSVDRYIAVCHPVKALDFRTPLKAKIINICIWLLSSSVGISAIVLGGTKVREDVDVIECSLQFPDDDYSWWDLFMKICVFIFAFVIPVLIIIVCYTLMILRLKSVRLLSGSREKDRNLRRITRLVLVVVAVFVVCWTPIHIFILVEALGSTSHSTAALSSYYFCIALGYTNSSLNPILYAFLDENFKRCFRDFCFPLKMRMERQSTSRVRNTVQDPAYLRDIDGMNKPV

[5] = molecular target: Delta-type opioid receptor (Homo sapiens, UniProt P41143); assay: Displacement of [3H]Naltrindole form human delta opioid receptor expressed in CHO cells; format: cell-based
Sequence of Delta-type opioid receptor (P41143 whole entry): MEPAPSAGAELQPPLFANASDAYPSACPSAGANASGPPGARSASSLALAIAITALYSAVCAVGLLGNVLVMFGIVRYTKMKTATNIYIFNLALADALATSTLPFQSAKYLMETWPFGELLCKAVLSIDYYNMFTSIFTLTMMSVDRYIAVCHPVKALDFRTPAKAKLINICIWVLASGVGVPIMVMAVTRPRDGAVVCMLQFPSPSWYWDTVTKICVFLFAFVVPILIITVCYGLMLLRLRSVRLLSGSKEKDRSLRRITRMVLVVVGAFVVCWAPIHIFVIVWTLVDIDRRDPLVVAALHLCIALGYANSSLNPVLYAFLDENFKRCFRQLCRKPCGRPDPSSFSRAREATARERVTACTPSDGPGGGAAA
How it was run: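 Membranes from CHO cells stably expressing the human receptor incubated with 12 concentrations of compound and 0.2 nM [3H]naltrindole in 50 mM Tris–HCl, pH 7.5, with 10 mM MgCl2 and 0.5 mM PMSF, for 3 h at 25 °C. Filters were soaked in 0.1% PEI before filtration and scintillation counting. IC50 came from log-probit fit, and Ki = IC50/(1 + [radioligand]/Kd).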

[6] = molecular target: T1, Kappa-type opioid receptor; assay: Displacement of [3H]U69593 form human kappa opioid receptor expressed in CHO cells; format: cell-based
CHO [7] = assay: Ratio of Ki for human mu opioid receptor to Ki for human kappa opioid receptor expressed in CHO cells; format: cell-based
CHO [8] = assay: Ratio of Ki for human delta opioid receptor to Ki for human kappa opioid receptor expressed in CHO cells; format: cell-based
Mu-type opioid receptor [9] = molecular target: T2, Mu-type opioid receptor (Homo sapiens, UniProt P35372); assay: Displacement of [3H]DAMGO form human mu opioid receptor expressed in CHO cells; format: cell-based
T2 sequence (P35372 whole entry): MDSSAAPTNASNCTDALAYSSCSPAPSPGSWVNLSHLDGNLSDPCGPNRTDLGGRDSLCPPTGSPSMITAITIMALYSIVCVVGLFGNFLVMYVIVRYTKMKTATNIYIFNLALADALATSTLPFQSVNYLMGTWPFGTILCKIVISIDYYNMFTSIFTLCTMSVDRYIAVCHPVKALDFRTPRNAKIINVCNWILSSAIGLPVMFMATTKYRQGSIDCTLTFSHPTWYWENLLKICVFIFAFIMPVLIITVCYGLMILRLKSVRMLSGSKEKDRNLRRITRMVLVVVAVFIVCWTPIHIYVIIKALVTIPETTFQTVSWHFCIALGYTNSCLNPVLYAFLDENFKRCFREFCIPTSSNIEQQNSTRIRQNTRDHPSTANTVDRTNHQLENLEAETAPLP

Mu-type opioid receptor [10] = molecular target: T2, Mu-type opioid receptor; assay: Activity at human cloned mu opioid receptor expressed in CHO cells by [35S]GTPgammaS binding assay; format: functional, cell-based
Cavia porcellus = species: Cavia porcellus; assay: Ratio of Ki for delta opioid receptor to Ki for kappa opioid receptor in guinea pig brain
Mu-type opioid receptor [11] = molecular target: T2, Mu-type opioid receptor; assay: Activity at human cloned mu opioid receptor expressed in CHO cells assessed as inhibition of DAMGO-induced [35S]GTPgammaS binding; format: functional, cell-based
[12] = molecular target: T1, Kappa-type opioid receptor; assay: Activity at human cloned kappa opioid receptor expressed in CHO cells assessed as inhibition of U50488-induced [35S]GTPgammaS binding; format: functional, cell-based

Sequence of Mu-type opioid receptor (Cavia porcellus, UniProt P97266) (P97266 whole entry): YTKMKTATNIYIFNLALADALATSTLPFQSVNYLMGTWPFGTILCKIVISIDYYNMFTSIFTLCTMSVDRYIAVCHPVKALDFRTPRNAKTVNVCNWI

For `C[C@@H]1[C@@H]2Cc3ccc(C(N)=O)cc3[C@@]1(C)CCN2C[C@@H]1CCCO1`, the Ki (Mu-type opioid receptor [1]) was 0.052 nM, the Ki [2] was 2 nM and the Ki [3] was 0.089 nM. For the same compound, the EC50 [4] was 30 nM.
For `CC1C2Cc3ccc(C(N)=O)cc3C1(C)CCN2CC1CC1` (stereo not drawn), the Ki [5] was 5.2 nM.
`NC(=O)c1ccc2c3c1O[C@H]1C(=O)CC[C@@]4(O)[C@@H](C2)N(CC2CC2)CC[C@]314` showed a Ki [6] of 0.36 nM, a Ratio Ki (CHO [7]) of 0.065 and a Ratio Ki (CHO [8]) of 50.
With `C[C@H]1C2Cc3ccc(O)cc3[C@@]1(C)CCN2CCc1ccccc1` the Ki (Mu-type opioid receptor [9]) was 0.2 nM, the Ki [5] was 5 nM and the Ki [6] was 2 nM. The Ratio Ki (CHO [7]) was 0.1, the Ratio Ki (CHO [8]) was 2.5 and the EC50 (Mu-type opioid receptor [10]) was 27 nM. The EC50 [4] was 8.1 nM.
For `C=C1CC[C@@]2(O)[C@H]3Cc4ccc(C(N)=O)c5c4[C@@]2(CCN3CC2CC2)[C@H]1O5`, the Ki (Mu-type opioid receptor [9]) was 2.6 nM, the Ki [5] was 67 nM and the Ki [6] was 2.1 nM. The Ratio Ki (CHO [7]) was 1 and the Ratio Ki (CHO [8]) was 32.
Compound `C[C@@H]1[C@@H]2Cc3ccc(O)cc3[C@@]1(C)CCN2C[C@H]1CCCO1` has a Ki (Mu-type opioid receptor [1]) of 4 nM, a Ki [2] of 67 nM and a Ki [3] of 1.5 nM. It also gave a Ratio Ki (Cavia porcellus) of 45 and an EC50 [4] of 41 nM.
In the case of `CCC12CCN(CC3CC3)C(C(=O)c3ccc(O)cc31)C2C` (stereo not drawn), the Ki (Mu-type opioid receptor [1]) is reported as 0.78 nM and the Ki [2] is reported as 3.4 nM.
For `CN1CC[C@]23c4c5ccc(C(N)=O)c4O[C@H]2[C@@H](O)C=C[C@H]3[C@H]1C5`, the Ki (Mu-type opioid receptor [1]) was 34 nM, the Ki [2] was 1900 nM and the Ki [3] was 2000 nM. It also gave a Ratio Ki (Cavia porcellus) of 1.
`CN(C)C[C@H]1CCCC[C@]1(O)c1cccc(O)c1` (relative stereo) [O-DESMETHYL TRAMADOL] gave a Ki [5] of 2900 nM and a Ki [6] of 450 nM.
With `CC1C2Cc3ccc(C(N)=O)cc3C1(C)CCN2C` (stereo not drawn) the Ki (Mu-type opioid receptor [9]) was 1.6 nM, the Ki [5] was 320 nM and the Ki [6] was 19 nM. For the same compound, the Ratio Ki (CHO [7]) was 0.08, the Ratio Ki (CHO [8]) was 17 and the EC50 (Mu-type opioid receptor [10]) was 24 nM. The IC50 (Mu-type opioid receptor [11]) was 25 nM.
`CN(C)C[C@H]1CCCC[C@]1(O)c1cccc(C(N)=O)c1` (relative stereo) showed a Ki (Mu-type opioid receptor [9]) of 9.5 nM, a Ki [5] of 2400 nM and a Ki [6] of 350 nM. It also gave a Ratio Ki (CHO [7]) of 0.03 and a Ratio Ki (CHO [8]) of 7.
Work on `C[C@H]1[C@@H]2Cc3ccc(O)cc3[C@]1(C)CCN2C` [METAZOCINE] yielded a Ki (Mu-type opioid receptor [9]) of 3.8 nM, a Ki [5] of 140 nM and a Ki [6] of 9.9 nM. The Ratio Ki (CHO [7]) was 0.4, the Ratio Ki (CHO [8]) was 14 and the EC50 (Mu-type opioid receptor [10]) was 40 nM. It also gave an EC50 [4] of 120 nM.
Work on `COc1cccc(C2(O)CCCCC2CN(C)C)c1` (stereo not drawn) [TRAMADOL] yielded a Ki [5] of 9.4 nM and a Ki [6] of 14 nM.
`CC1C2C(=O)c3ccc(C(N)=O)cc3C1(C)CCN2CC1CC1` (stereo not drawn) gave a Ki (Mu-type opioid receptor [1]) of 1.4 nM, a Ki [2] of 20 nM and an EC50 [4] of 9.6 nM.
With `NC(=O)c1ccc2c3c1O[C@H]1C4NC5C(C[C@@]6(O)[C@H]7Cc8ccc(C(N)=O)c9c8[C@@]6(CCN7CC6CC6)[C@H]5O9)C4C[C@@]4(O)[C@@H](C2)N(CC2CC2)CC[C@]314` (stereo partly drawn) the Ki (Mu-type opioid receptor [9]) was 400 nM, the Ki [5] was 1000 nM and the Ki [6] was 21 nM. The Ratio Ki (CHO [7]) was 19 and the Ratio Ki (CHO [8]) was 50.
Compound `NC(=O)c1ccc2c3c1O[C@H]1[C@@H](O)CC[C@@]4(O)[C@@H](C2)N(CC2CC2)CC[C@]314` has a Ki (Mu-type opioid receptor [9]) of 7.1 nM, a Ki [5] greater than 10000 nM and a Ki [6] of 100 nM. The Ratio Ki (CHO [7]) was 0.07.
Compound `NC(=O)c1ccc2c3c1O[C@H]1[C@H](O)CC[C@@]4(O)[C@@H](C2)N(CC2CC2)CC[C@]314` has a Ki (Mu-type opioid receptor [9]) of 2.5 nM, a Ki [5] greater than 10000 nM and a Ki [6] of 30 nM. It also gave a Ratio Ki (CHO [7]) of 0.08.
In the case of `C[C@@H]1[C@@H]2Cc3ccc(C(N)=O)cc3[C@@]1(C)CCN2C[C@H]1CCCO1`, the Ki (Mu-type opioid receptor [1]) is reported as 2.9 nM, the Ki [2] is reported as 34 nM and the Ki [3] is reported as 2.8 nM. It also gave an EC50 [4] of 170 nM.
`CC(C)=CCN1CC[C@@]2(C)c3cc(C(N)=O)ccc3C[C@@H]1[C@@H]2C` (relative stereo) gave a Ki [5] of 220 nM and a Ki [6] of 5.6 nM.
Compound `CC(C)=CCN1CC[C@@]2(C)c3cc(O)ccc3C[C@@H]1[C@@H]2C` (relative stereo) has a Ki [5] of 180 nM and a Ki [6] of 3 nM.
With `C=CCN1CC[C@]23c4c5ccc(C(N)=O)c4O[C@@H]2[C@@H](O)C=C[C@H]3[C@H]1C5` the Ki (Mu-type opioid receptor [9]) was 18 nM, the Ki [5] was greater than 10000 nM and the Ki [6] was 100 nM. For the same compound, the Ratio Ki (CHO [7]) was 0.2.
Work on `NC(=O)c1ccc2c(c1)[C@@]13CCCC[C@@]1(O)[C@@H](C2)N(CC1CCC1)CC3` yielded a Ki (Mu-type opioid receptor [9]) of 0.15 nM, a Ki [5] of 14 nM and a Ki [6] of 0.39 nM. For the same compound, the Ratio Ki (CHO [7]) was 0.38, the Ratio Ki (CHO [8]) was 40 and the IC50 (Mu-type opioid receptor [11]) was 30 nM. It also gave an EC50 [4] of 3.8 nM.
In the case of `CC1C2Cc3ccc(O)cc3[C@@]1(C)CCN2C[C@@H]1CCCO1` (single isomer, unassigned), the Ki (Mu-type opioid receptor [1]) is reported as 0.19 nM, the Ki [2] is reported as 3.6 nM and the Ki [3] is reported as 0.09 nM. It also gave a Ratio Ki (Cavia porcellus) of 40, an EC50 (Mu-type opioid receptor [10]) of 2.7 nM and an IC50 (Mu-type opioid receptor [11]) of 17 nM. The EC50 [4] was 1 nM.
In the case of `Oc1ccc2c(c1)[C@@]13CCCC[C@@]1(O)[C@@H](C2)N(CC1CCC1)CC3` [BUTORPHANOL], the EC50 [4] is reported as 2.9 nM.
Work on `C[C@H]1[C@H]2C(=O)c3ccc(O)cc3[C@]1(C)CCN2CC1CC1` [KETAZOCINE] yielded a Ki [2] of 20 nM, a Ki [3] of 1 nM and an EC50 (Mu-type opioid receptor [10]) of 21 nM. The IC50 (Mu-type opioid receptor [11]) was 130 nM and the EC50 [4] was 3.3 nM.
Compound `CC1C2Cc3ccc(C(N)=O)cc3C1(C)CCN2CCc1ccccc1` (stereo not drawn) has a Ki (Mu-type opioid receptor [9]) of 0.015 nM, a Ki [5] of 1.2 nM and a Ki [6] of 0.55 nM. For the same compound, the Ratio Ki (CHO [7]) was 0.03, the Ratio Ki (CHO [8]) was 2 and the EC50 (Mu-type opioid receptor [10]) was 5.3 nM. For the same compound, the EC50 [4] was 4.4 nM and the IC50 [12] was 640 nM.
Compound `CCC12CCN(CC3CC3)C(C(=O)c3ccc(C(N)=O)cc31)C2C` (stereo not drawn) has a Ki (Mu-type opioid receptor [1]) of 1.2 nM, a Ki [2] of 9.8 nM and a Ratio Ki (Cavia porcellus) of 14.
`C=CCN1CC[C@]23c4c5ccc(O)c4O[C@H]2[C@@H](O)C=C[C@H]3[C@H]1C5` [NALORPHINE] gave a Ki (Mu-type opioid receptor [9]) of 0.19 nM, a Ki [5] of 120 nM and a Ki [6] of 0.38 nM. The Ratio Ki (CHO [7]) was 0.5 and the Ratio Ki (CHO [8]) was 320.
